Measured values from ChEMBL document CHEMBL4834403, “Design and Synthesis of Novel Epigenetic Inhibitors Targeting Histone Deacetylases, DNA Methyltransferase 1, and Lysine Methyltransferase G9a with In Vivo Efficacy in Multiple Myeloma” (J Med Chem, 2021).
pIC50: −log10 of the molar value. Calls of active or inactive are those of the source. No cut-off for these calls is given here.

Columns and labels:
[1] = Toxicity in mouse assessed as mouse death at 5 mg/kg, ip after 15 mins; assay type: organism-based; conditions: in vivo, 0.25 h
Method in brief: (§1)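 Observation made during a preliminary pharmacokinetic study with i.p. dosing, n = 5 mice per dose level, with blood extraction after administration.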

MM1.S [2] = test: Induction of DNA hypomethylation in human MM1.S cells assessed as CPG hypomethylation at position 3 at 2 uM measured after 5 days relative to control; assay type: cell-based; conditions: time 5.0 day
Method in brief: (§2)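 MM1.S cells dosed every day for 5 days at 2 μM or 10 nM. DNA methylation at CpGs of the POU4F2 promoter read by pyrosequencing; run in duplicate.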

[3] = biological target: DNA (cytosine-5)-methyltransferase 1 (Homo sapiens, UniProt P26358); test: Inhibition of human DNMT1 enzyme using polydeoxy-inosine polydeoxy-cytosine DNA as substrate incubated for 15 mins in presence of SAM by TR-FRET assay
[4] = Toxicity in mouse assessed as mouse death at 10 mg/kg, ip after 10 mins; assay type: organism-based; conditions: in vivo; method in brief: as §1
[5] = biological target: Histone deacetylase (Homo sapiens) (UniProt Q13547+O15379+Q9UBN7+Q92769+Q9UQL6+Q8WUI4+Q9BY41+Q96DB2+P56524+Q9UKV0+Q969S8); test: Inhibition of HDAC in human MM1.S cells assessed as increase in H3K9Ac at > 1 uM after 48 hrs by Western blot analysis; assay type: cell-based; conditions: dose microM >1, time 48.0 hrs
Method in brief: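 MM1.S cells exposed 48 h across a concentration range. Global H3K9Ac and H3K9me2 read by Western blot; run in duplicate.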

[6] = Intrinsic clearance in mouse pooled hepatocytes; assay type: ADME, cell-based, Hepatocyte; conditions: read-out: CLH
CYP2D6 = CYP2D6 (Homo sapiens, UniProt P10635); test: Inhibition of CYP2D6 in human liver microsomes at 10 uM incubated for 10 mins in presence of NADPH by LC-MS/MS analysis relative to control; assay type: ADME
CYP3A4 = CYP3A4 (Homo sapiens, UniProt P08684); test: Inhibition of CYP3A4 in human liver microsomes at 10 uM incubated for 10 mins in presence of NADPH by LC-MS/MS analysis relative to control; assay type: ADME
CYP1A2 = biological target: T1, CYP1A2 (Homo sapiens, UniProt P05177); test: Inhibition of CYP1A2 in human liver microsomes at 10 uM incubated for 10 mins in presence of NADPH by LC-MS/MS analysis relative to control; assay type: ADME
T1 sequence (P05177 whole entry): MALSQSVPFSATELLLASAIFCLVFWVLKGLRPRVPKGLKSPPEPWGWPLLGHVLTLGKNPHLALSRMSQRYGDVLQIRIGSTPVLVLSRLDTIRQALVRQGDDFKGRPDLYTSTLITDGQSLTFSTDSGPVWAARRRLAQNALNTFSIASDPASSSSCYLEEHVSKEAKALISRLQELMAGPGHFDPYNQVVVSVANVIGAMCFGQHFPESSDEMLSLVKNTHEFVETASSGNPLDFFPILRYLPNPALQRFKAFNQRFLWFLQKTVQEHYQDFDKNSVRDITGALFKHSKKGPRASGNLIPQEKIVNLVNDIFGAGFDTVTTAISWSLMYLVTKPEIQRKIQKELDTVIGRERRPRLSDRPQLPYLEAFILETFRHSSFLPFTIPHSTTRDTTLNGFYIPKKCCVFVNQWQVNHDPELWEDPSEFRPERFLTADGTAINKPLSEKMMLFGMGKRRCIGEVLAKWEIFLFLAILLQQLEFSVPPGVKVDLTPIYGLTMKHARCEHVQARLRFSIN

[7] = Stability of the compound in mouse pooled hepatocytes assessed as parent compound remaining incubated for 60 mins; assay type: ADME, cell-based, Hepatocyte; conditions: read-out: Stabilty
MM1.S [8] = test: Induction of DNA hypomethylation in human MM1.S cells assessed as CPG hypomethylation at position 5 at 10 nM measured after 5 days relative to control; assay type: cell-based; conditions: time 5.0 day; method in brief: as §2
[9] = Apparent volume of distribution during terminal phase in BALB/c RAG2-/- gammaC-/- mouse at 10 mg/kg, ip using 80% saline 10% Tween20 and 10% DMSO formulation measured up to 24 hrs by UPLC-triple quadrupole MS analysis; assay type: ADME, organism-based; conditions: in vivo, read-out: Vz/F
CYP2C9 = CYP2C9 (Homo sapiens, UniProt P11712); test: Inhibition of CYP2C9 in human liver microsomes at 10 uM incubated for 10 mins in presence of NADPH by LC-MS/MS analysis relative to control; assay type: ADME
[10] = Apparent volume of distribution during terminal phase in BALB/c RAG2-/- gammaC-/- mouse at 10 mg/kg, ip measured up to 24 hrs by UPLC-triple quadrupole MS analysis; assay type: ADME, organism-based; conditions: in vivo, read-out: Vz/F
[11] = AUC (0 to 24 hrs) in BALB/c RAG2-/- gammaC-/- mouse at 10 mg/kg, ip measured up to 24 hrs by UPLC-triple quadrupole MS analysis; assay type: ADME, organism-based; design: route intraperitoneal, dose 10 mg/kg, time <=24; conditions: in vivo
[12] = Kinetic solubility of the compound; assay type: physicochemical; conditions: read-out: Kinetic_solubility
[13] = Toxicity in BALB/c RAG2-/- gammaC-/- mouse xenografted with human MM1.S cells assessed as effect on body weight at 10 mg/kg, ip administered for 5 consecutive days followed by 2 days rest and measured after 35 days; assay type: organism-based; conditions: in vivo, 840 h, time 35 day
MM1.S [14] = test: Antitumor activity against human MM1.S cells xenografted in BALB/c RAG2-/- gammaC-/- mouse assessed as reduction in tumor volume at 10 mg/kg, ip administered for 5 consecutive days followed by 2 days rest and measured after 35 days (reference value: 3836 +/- 1696 mm3); assay type: functional; conditions: time 35 day
[15] = Apparent oral clearance in BALB/c RAG2-/- gammaC-/- mouse at 10 mg/kg, ip using 80% saline 10% Tween20 and 10% DMSO formulation measured up to 24 hrs by UPLC-triple quadrupole MS analysis; assay type: ADME, organism-based; conditions: in vivo

CYP2C9, sequence (P11712 whole entry): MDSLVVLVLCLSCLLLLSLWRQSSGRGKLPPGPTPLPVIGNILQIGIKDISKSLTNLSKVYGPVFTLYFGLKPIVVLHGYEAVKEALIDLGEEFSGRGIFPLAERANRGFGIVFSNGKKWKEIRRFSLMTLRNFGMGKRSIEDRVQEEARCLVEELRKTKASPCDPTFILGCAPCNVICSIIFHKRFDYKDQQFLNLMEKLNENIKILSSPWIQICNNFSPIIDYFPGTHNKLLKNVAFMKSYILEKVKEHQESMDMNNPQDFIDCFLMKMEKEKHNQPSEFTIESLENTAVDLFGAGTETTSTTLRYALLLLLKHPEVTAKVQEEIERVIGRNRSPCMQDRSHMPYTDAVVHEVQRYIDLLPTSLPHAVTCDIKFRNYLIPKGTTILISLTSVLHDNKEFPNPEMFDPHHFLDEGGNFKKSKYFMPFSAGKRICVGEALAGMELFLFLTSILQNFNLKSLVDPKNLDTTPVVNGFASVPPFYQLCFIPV
CYP3A4, sequence (P08684 whole entry): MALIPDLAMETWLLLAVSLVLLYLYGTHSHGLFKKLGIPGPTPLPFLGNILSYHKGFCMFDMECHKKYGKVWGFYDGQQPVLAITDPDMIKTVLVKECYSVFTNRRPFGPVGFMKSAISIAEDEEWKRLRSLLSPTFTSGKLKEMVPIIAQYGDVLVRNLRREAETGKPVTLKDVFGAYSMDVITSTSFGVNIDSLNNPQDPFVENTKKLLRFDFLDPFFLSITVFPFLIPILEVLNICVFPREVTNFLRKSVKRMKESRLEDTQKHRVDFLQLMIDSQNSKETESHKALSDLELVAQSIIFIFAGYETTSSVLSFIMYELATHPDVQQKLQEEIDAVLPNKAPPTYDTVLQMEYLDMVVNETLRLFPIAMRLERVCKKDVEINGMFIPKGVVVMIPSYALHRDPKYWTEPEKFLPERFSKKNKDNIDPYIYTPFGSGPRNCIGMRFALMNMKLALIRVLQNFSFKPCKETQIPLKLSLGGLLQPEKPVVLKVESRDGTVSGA
CYP2D6, sequence (P10635 whole entry): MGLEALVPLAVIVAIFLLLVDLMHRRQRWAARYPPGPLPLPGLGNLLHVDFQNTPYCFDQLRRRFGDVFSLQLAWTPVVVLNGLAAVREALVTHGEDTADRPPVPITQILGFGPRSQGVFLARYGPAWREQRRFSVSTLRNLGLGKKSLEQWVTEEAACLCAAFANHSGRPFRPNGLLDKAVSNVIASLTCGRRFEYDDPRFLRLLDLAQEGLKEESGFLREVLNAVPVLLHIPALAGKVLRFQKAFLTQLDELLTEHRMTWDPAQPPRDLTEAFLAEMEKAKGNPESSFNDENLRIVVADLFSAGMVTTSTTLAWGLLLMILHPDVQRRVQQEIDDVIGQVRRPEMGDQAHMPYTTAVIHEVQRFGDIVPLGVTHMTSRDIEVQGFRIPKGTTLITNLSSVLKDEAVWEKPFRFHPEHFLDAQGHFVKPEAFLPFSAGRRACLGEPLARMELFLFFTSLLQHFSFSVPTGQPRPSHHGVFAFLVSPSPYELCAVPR
DNA (cytosine-5)-methyltransferase 1, sequence (P26358 whole entry): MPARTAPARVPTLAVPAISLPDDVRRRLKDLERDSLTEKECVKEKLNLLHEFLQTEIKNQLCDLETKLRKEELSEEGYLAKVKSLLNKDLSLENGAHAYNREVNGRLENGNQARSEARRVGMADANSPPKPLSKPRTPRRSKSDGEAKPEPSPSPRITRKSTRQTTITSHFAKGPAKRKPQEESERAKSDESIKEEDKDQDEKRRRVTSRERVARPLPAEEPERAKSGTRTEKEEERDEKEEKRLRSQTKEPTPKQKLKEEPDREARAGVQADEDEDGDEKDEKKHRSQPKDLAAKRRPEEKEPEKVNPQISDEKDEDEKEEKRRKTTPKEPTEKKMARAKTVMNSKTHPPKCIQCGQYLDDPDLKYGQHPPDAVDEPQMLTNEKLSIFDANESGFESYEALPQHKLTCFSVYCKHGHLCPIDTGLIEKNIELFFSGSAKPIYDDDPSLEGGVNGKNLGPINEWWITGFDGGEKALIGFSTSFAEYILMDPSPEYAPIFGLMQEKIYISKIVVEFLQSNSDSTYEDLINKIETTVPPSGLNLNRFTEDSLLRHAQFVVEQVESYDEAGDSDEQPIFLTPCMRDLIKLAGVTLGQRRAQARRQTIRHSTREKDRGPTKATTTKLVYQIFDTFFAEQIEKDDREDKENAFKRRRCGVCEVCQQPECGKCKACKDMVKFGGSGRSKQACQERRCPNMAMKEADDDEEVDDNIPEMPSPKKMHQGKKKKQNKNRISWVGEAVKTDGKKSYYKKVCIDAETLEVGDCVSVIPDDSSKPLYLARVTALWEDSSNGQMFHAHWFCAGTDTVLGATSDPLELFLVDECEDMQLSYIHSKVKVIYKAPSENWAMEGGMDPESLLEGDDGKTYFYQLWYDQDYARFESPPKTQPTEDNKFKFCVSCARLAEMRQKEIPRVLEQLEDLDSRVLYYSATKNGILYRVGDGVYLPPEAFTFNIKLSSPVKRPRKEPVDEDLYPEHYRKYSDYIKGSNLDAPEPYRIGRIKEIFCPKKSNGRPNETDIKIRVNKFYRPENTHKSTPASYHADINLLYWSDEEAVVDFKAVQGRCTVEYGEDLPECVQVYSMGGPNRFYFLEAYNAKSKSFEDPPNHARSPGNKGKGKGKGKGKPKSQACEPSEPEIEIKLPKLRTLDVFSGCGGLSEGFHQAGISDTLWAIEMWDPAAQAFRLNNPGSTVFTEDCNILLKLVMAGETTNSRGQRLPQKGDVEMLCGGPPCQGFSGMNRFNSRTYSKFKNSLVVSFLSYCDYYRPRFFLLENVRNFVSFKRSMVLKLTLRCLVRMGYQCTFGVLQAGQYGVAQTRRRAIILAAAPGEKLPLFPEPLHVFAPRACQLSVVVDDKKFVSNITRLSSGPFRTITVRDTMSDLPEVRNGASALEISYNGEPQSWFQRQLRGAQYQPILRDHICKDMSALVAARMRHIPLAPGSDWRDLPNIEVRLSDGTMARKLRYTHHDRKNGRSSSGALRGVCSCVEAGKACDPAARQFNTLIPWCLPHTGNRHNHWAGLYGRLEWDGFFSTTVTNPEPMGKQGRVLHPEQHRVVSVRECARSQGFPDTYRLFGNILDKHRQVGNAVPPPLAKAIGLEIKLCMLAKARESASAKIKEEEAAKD

Structure (SMILES) | Activity [1] | Activity (MM1.S [2]) [%] | pIC50 [3] | Activity [4] | inhibition [5] | CLint scaled [6] [mL/min/kg] | inhibition at 10 min, 10 µM (CYP2D6) [%] | inhibition at 10 min, 10 µM (CYP3A4) [%] | inhibition at 10 min, 10 µM (CYP1A2) [%] | remaining at 1 h [7] [%] | Activity (MM1.S [8]) [%] | Vd/F [9] [L] | inhibition at 10 min, 10 µM (CYP2C9) [%] | Vd/F [10] [L] | AUC(0-t) [11] [µM·h] | solubility kinetic [12] [µg/mL] | Activity [13] | Activity (MM1.S [14]) [mm3] | CL/F [15] [mL/min]
COc1cc2c(NCC3CCN(c4ncc(C(=O)NO)cn4)CC3)cc(-c3ccc(C)o3)nc2cc1OCCCN1CCCC1 | Toxic | 15 | 5.94 | Toxic | Active | – | – | – | – | – | – | – | – | – | – | – | – | – | –
COc1cc2nc(-c3ccc(C)o3)cc(NCC3CCN(c4ncc(C(=O)NO)cn4)CC3)c2cc1OC | – | – | – | – | – | 411 | 10.8 | 50.8 | 58.8 | 14.3 | 10 | 6.56 | 0 | 4.6 | 0.591 | < 0.987 | Non-Toxic | 1788 | 8.83
